Measurements taken from ChEMBL document CHEMBL1781884, “Design, synthesis, and structure-activity relationship of tropane muscarinic acetylcholine receptor antagonists” (J Med Chem, 2009).

How the values were obtained:
[1] = molecular target: T1, Muscarinic acetylcholine receptor M3 (Homo sapiens, UniProt P20309); assay: Antagonist activity against human M3 receptor expressed in CHO cells assessed as inhibition of acetylcholine-induced calcium mobilization by FLIPR; type: functional, cell-based; details: for Kb: read-out: pA2 (converted)
Mus musculus [2] = assay: Inhibition of methacholine-induced bronchoconstriction in dosed BALB/c mouse assessed as respiratory values at 5 ug, intranasal at 24 hrs; type: functional
Mus musculus [3] = assay: Bronchorelaxant activity in intranasally dosed BALB/c mouse bronchus assessed as inhibition of methacholine-induced contraction; type: functional
[4] = Systemic plasma clearance in rat at 2.5 mg/kg, iv; type: ADME, organism-based; parameters: dose 2.5 mg/kg, route intravenous
[5] = molecular target: T2, Muscarinic acetylcholine receptor M2 (Homo sapiens, UniProt P08172); assay: Displacement of [3H]N-methyl Scopolamine from human muscarinic M2 receptor expressed in CHO cells by scintillation proximity assay; type: cell-based
T2 sequence (P08172 whole entry): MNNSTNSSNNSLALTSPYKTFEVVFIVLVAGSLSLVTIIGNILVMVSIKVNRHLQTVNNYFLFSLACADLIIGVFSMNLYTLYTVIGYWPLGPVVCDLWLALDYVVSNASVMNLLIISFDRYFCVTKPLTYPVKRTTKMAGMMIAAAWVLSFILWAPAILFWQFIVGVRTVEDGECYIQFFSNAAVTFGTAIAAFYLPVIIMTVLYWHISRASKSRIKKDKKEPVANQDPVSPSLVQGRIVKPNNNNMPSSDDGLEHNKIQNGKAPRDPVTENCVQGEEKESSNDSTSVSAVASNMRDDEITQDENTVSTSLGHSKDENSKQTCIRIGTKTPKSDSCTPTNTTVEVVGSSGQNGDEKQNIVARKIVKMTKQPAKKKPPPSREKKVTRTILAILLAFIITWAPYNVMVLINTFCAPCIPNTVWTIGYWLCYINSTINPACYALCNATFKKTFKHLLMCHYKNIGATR
How it was run: (§1)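 Scintillation proximity binding on membranes from CHO cells expressing human M1, M2 or M3 receptor, competing against 0.5 nM [3H]-N-methylscopolamine; Ki reported, mean of two or more independent assays.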

[6] = molecular target: T1, Muscarinic acetylcholine receptor M3; assay: Displacement of [3H]N-methyl Scopolamine from human muscarinic M3 receptor expressed in CHO cells by scintillation proximity assay; type: cell-based; how it was run: as §1
[7] = molecular target: T1, Muscarinic acetylcholine receptor M3; assay: Antagonist activity at human muscarinic M3 receptor in human bronchus assessed as potency against carbachol-induced contraction; type: functional; details: read-out: pA2 (converted)
How it was run: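 Human bronchial strips (primary, secondary or tertiary airways, obtained at autopsy) mounted in organ baths on force-displacement transducers; preincubated 2 h with antagonist, then given increasing carbachol concentrations; potency expressed as pA2.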

[8] = molecular target: T1, Muscarinic acetylcholine receptor M3; assay: Antagonist activity at human muscarinic M3 receptor in human bronchus assessed as reversal time for 50% of carbachol-induced contraction to return to maximum relaxation at 10 nM; type: functional
How it was run: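 Human bronchial strips from primary, secondary or tertiary airways (autopsy) in organ baths on force-displacement transducers; preincubated 2 h with antagonist at 10 nM, then contracted with increasing carbachol. Antagonist then washed out, tissue superfused with carbachol-containing buffer and tension recovery followed over time; value is minutes to 50% reversal of antagonist blockade (Off t50).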

Mus musculus [9] = organism: Mus musculus; assay: Bronchorelaxant activity in methacholine-induced BALB/c mouse bronchus contraction model assessed as time to 50% loss of maximum protection at 0.5 ug, intranasally; type: functional
How it was run: (§2)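 Balb/C mice (n = 4 per group) dosed intranasally (50 μL, 10% DMSO vehicle); challenged 0.25-48 h later with 30 mg/mL methacholine aerosol for 2 min; Penh recorded over next 5 min, as ratio of post-drug to pre-drug Penh; duration taken as time to 50% loss of maximum protection.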

Rattus norvegicus = assay: (§3) Oral bioavailability in rat at 5.8 mg/kg; type: ADME, organism-based; details: in vivo, BLD = below limit of detection
How it was run: (§4)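 Rat oral dosing at 5.8 mg/kg; percent bioavailability determined from plasma levels, individual animal values listed because of variability.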

Mus musculus [10] = assay: Inhibition of methacholine-induced bronchoconstriction in dosed BALB/c mouse assessed as respiratory values at 50 ug, intranasal at 24 hrs; type: functional
Mus musculus [11] = organism: Mus musculus; assay: Bronchorelaxant activity in methacholine-induced BALB/c mouse bronchus contraction model assessed as time to 50% loss of maximum protection at 5 ug, intranasally; type: functional; how it was run: as §2
[12] = Systemic plasma clearance in rat at 2.8 mg/kg, iv; type: ADME, organism-based; parameters: dose 2.8 mg/kg, route intravenous
[13] = molecular target: T3, Muscarinic acetylcholine receptor M1 (Homo sapiens, UniProt P11229); assay: Displacement of [3H]N-methyl Scopolamine from human muscarinic M1 receptor expressed in CHO cells by scintillation proximity assay; type: cell-based; how it was run: as §1
T3 sequence (P11229 whole entry): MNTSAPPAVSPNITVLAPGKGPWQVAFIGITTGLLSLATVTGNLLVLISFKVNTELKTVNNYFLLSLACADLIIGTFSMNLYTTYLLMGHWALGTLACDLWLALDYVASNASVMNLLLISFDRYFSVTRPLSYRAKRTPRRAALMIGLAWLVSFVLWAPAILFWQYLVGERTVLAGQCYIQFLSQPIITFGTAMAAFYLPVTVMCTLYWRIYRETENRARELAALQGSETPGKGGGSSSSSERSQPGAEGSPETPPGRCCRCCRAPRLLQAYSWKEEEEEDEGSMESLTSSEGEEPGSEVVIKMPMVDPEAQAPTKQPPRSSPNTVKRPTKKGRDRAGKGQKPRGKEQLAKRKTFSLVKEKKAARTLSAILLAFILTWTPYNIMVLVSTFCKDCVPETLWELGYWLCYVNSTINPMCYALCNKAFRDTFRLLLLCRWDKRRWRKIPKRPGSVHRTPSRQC

[14] = as §3; type: ADME, organism-based; details: in vivo; how it was run: as §4

## COc1ccc(C(O)(C[C@H]2C[C@H]3CC[C@@H](C2)[N+]3(C)C)c2ccc(OC)cc2)cc1
[1]
  IC50: > 10000 nM

## C[N+]1(C)[C@@H]2CC[C@H]1C[C@@H](CC(C(N)=O)(c1ccccc1)c1ccccc1)C2.[I-]
[1]
  IC50: < 10 nM
  Kb: 0.126 nM
Mus musculus [2]
  inhibition (INH): 90%

## C[N+]1(C)[C@@H]2CC[C@H]1C[C@@H](CC(O)(c1cccs1)c1cccs1)C2.[Br-]
[1]
  IC50: < 10 nM
  Kb: 2.51 nM
Mus musculus [2]
  inhibition (INH): 19%

## CCC(O)(C[C@H]1C[C@H]2CC[C@@H](C1)N2C)c1ccccc1 (some centres not stated)
[1]
  IC50: 135 nM

## Cc1cc(C(O)(C[C@H]2C[C@H]3CC[C@@H](C2)[N+]3(C)C)c2csc(C)c2)cs1
[1]
  IC50: 65 nM

## C[N+]1(C)[C@@H]2CC[C@H]1C[C@@H](CC(CO)(c1ccccc1)c1ccccc1)C2
[1]
  Kb: 3.98 nM

## C[N+]1(C)[C@@H]2CC[C@H]1C[C@@H](CC(C#N)(c1ccccc1)c1ccccc1)C2.[Br-]
Mus musculus [3]
  ED50: 0.01 µg
[4]
  clearance: 74 mL/min/kg
[5]
  Ki: 0.17 nM
[6]
  Ki: 0.06 nM
[7]
  Kb: 0.1 nM
[8]
  TIME: 1.42 h
Mus musculus [9]
  Time: >24 h
Rattus norvegicus
  F: BLD

## CN1[C@@H]2CC[C@H]1C[C@@H](CC(O)(c1cccs1)c1cccs1)C2
[1]
  IC50: < 10 nM
  Kb: 2.51 nM
Mus musculus [10]
  inhibition (INH): >10%

## Cc1c(F)cccc1C(O)(C[C@H]1C[C@H]2CC[C@@H](C1)[N+]2(C)C)c1cccc(F)c1C
[1]
  IC50: 65 nM

## C[N+]1(C)[C@@H]2CC[C@H]1C[C@@H](CC(O)(c1ccsc1)c1ccsc1)C2
[1]
  IC50: 17 nM

## C[N+]1(C)[C@@H]2CCC[C@H]1C[C@H](C=C(c1cccs1)c1cccs1)C2.[Br-]
[1]
  IC50: < 10 nM
  Kb: 1 nM
Mus musculus [2]
  inhibition (INH): 49%

## Cc1ccccc1C(O)(C[C@H]1C[C@H]2CC[C@@H](C1)[N+]2(C)C)c1ccccc1C.[Br-]
[1]
  IC50: 10 nM
  Kb: 5.01 nM
Mus musculus [2]
  inhibition (INH): 34%

## COc1ccccc1C(O)(C[C@H]1C[C@H]2CC[C@@H](C1)[N+]2(C)C)c1ccccc1OC
[1]
  IC50: > 10000 nM

## CN1[C@@H]2CC[C@H]1C[C@@H](CC(C#N)(c1ccccc1)c1ccccc1)C2
[1]
  Kb: 0.316 nM

## C[N+]1(C)[C@@H]2CC[C@H]1C[C@@H](C=C(c1cccs1)c1cccs1)C2.[Br-]
Mus musculus [3]
  ED50: 0.2 µg
Mus musculus [11]
  Time: 24 h
[12]
  clearance: 85 mL/min/kg
[1]
  IC50: < 10 nM
  Kb: 0.1 nM
Mus musculus [2]
  inhibition (INH): 72%
[13]
  Ki: 0.38 nM
[5]
  Ki: 0.73 nM
[6]
  Ki: 0.45 nM
[7]
  Kb: 1 nM
[8]
  TIME: 0.983 h
[14]
  bioavailability: 2.4%

## Cc1ccccc1C(O)(C[C@H]1C[C@H]2CCC[C@@H](C1)[N+]2(C)C)c1ccccc1C
[1]
  IC50: 23 nM

## CN1[C@@H]2CC[C@H]1C[C@@H](CC(O)(c1ccccc1)c1ccccn1)C2 (some centres not stated)
[1]
  IC50: 19 nM

## CN1[C@@H]2CC[C@H]1C[C@@H](CCC(O)(c1ccccc1)c1ccccc1)C2
[1]
  IC50: 134 nM

## Cc1ccc(F)cc1C(O)(C[C@H]1C[C@H]2CC[C@@H](C1)[N+]2(C)C)c1cc(F)ccc1C
[1]
  IC50: 37 nM

## C[N+]1(C)[C@@H]2CC[C@H]1C[C@@H](CC(O)(c1cc(F)cc(F)c1)c1cc(F)cc(F)c1)C2
[1]
  IC50: 112 nM

## C[N+]1(C)[C@@H]2CC[C@H]1C[C@@H](CC(O)(c1ccc(Cl)cc1)c1ccc(Cl)cc1)C2
[1]
  IC50: 74 nM

## C[N+]1(C)[C@@H]2CC[C@H]1C[C@@H](CC(O)(c1ccc(F)c(F)c1)c1ccc(F)c(F)c1)C2
[1]
  IC50: 290 nM

## CN1[C@@H]2CC[C@H]1C[C@@H](CC(C(N)=O)(c1ccccc1)c1ccccc1)C2
[1]
  IC50: < 10 nM
  Kb: 0.1 nM
Mus musculus [2]
  inhibition (INH): >10%

## C[N+]1(C)[C@@H]2CC[C@H]1C[C@@H](CC(O)(c1cccc(Cl)c1)c1cccc(Cl)c1)C2
[1]
  IC50: 25 nM

## CN1[C@@H]2CC[C@H]1C[C@@H](C(O)(c1ccccc1)c1ccccc1)C2
[1]
  IC50: 1500 nM

## CN1[C@@H]2CC[C@H]1C[C@@H](CC(O)(c1ccccc1)c1ccccc1)C2
[1]
  IC50: 973 nM
Mus musculus [10]
  inhibition (INH): >10%

## C[N+]1(C)[C@@H]2CC[C@H]1C[C@@H](C=C(c1ccccc1)c1ccccc1)C2.[Br-]
[1]
  IC50: < 10 nM
  Kb: 5.01 nM
Mus musculus [10]
  inhibition (INH): 76%

## Cc1ccccc1C(=C[C@H]1C[C@H]2CC[C@@H](C1)[N+]2(C)C)c1ccccc1C.[Br-]
[1]
  IC50: < 10 nM
  Kb: 0.1 nM
Mus musculus [2]
  inhibition (INH): 91%

## C[N+]1(C)[C@@H]2CCC[C@H]1C[C@@H](CC(O)(c1cccs1)c1cccs1)C2.[I-]
[1]
  IC50: < 10 nM
  Kb: 2 nM
Mus musculus [2]
  inhibition (INH): 44%

## C[N+]1(C)[C@@H]2CC[C@H]1C[C@@H](CC(O)(c1ccccc1)c1ccccc1)C2.[Br-]
Mus musculus [10]
  inhibition (INH): 62%

## C[N+]1(C)[C@@H]2CC[C@H]1C[C@@H](CC(O)(c1cccc(F)c1)c1cccc(F)c1)C2
[1]
  IC50: 11 nM
  Kb: 10 nM

## C[N+]1(C)[C@@H]2CCC[C@H]1C[C@H](CC(O)(c1ccccc1)c1ccccc1)C2.[Br-]
[1]
  IC50: < 10 nM
  Kb: 1.58 nM
Mus musculus [2]
  inhibition (INH): 34%
